Columns and labels:
[1] = biological target: Dual specificity protein kinase CLK1 (Mus musculus) (UniProt P22518); assay: Inhibition of recombinant mouse CLK1 expressed in bacteria assessed as residual activity at 10 uM using GRSRSRSRSRSR as substrate in presence of [gamma-33P]ATP relative to control
[2] = biological target: Dual specificity tyrosine-phosphorylation-regulated kinase 1A (Rattus norvegicus) (UniProt Q63470); assay: Inhibition of rat DYRK1A kinase domain (1 to 499 residues) expressed in bacteria assessed as residual activity at 10 uM using KKISGRLSPIMTEQ as substrate in presence of [gamma-33P]ATP relative to control
In short: (§1)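 Buffer: 10 mM MgCl2, 1 mM EGTA, 1 mM DTT, 25 mM Tris-HCl pH 7.5, 50 μg/ml heparin, 0.15 mg/ml BSA.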

[3] = biological target: T1, Cyclin-dependent kinase 5/CDK5 activator 1 (Homo sapiens) (UniProt Q00535+Q15078); assay: Inhibition of recombinant human CDK5/p25 expressed in bacteria assessed as residual activity at 1 uM using histone H1 as substrate in presence of [gamma-33P]ATP relative to control
T1 sequence (Q00535 whole entry): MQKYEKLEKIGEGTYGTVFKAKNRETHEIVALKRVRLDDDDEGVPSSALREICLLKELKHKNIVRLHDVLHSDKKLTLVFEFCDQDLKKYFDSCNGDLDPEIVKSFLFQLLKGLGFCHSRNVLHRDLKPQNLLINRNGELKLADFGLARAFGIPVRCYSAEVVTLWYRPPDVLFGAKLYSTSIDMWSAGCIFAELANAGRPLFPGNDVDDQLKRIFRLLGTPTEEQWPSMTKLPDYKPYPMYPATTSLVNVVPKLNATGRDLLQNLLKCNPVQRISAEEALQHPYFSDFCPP
T1 sequence (Q15078 99-307 partner limits assumed): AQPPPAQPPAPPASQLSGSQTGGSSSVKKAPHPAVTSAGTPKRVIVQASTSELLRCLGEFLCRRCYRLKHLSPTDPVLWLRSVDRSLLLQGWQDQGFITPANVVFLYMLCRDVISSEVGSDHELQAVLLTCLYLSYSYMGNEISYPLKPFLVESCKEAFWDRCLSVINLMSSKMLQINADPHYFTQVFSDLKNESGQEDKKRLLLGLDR
In short: (§2)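 Human recombinant CDK5/p25 (bacterially expressed) assayed with 0.8 μg/μl histone H1 as substrate and 15 μM [γ-33P]ATP. Residual activity versus DMSO controls, triplicate.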

[4] = biological target: Dual specificity protein kinase CLK1 (Mus musculus) (UniProt P22518); assay: Inhibition of recombinant mouse CLK1 expressed in bacteria assessed as residual activity at 1 uM using GRSRSRSRSRSR as substrate in presence of [gamma-33P]ATP relative to control
Sus scrofa domesticus [5] = organism: Sus scrofa domesticus; assay: Inhibition of porcine brain CK1delta/epsilon assessed as residual activity at 10 uM using RRKHAAIGSpAYSITA as substrate in presence of [gamma-33P]ATP relative to control; type: tissue-based
Sus scrofa domesticus [6] = organism: Sus scrofa domesticus; assay: Inhibition of porcine brain CK1delta/epsilon assessed as residual activity at 1 uM using RRKHAAIGSpAYSITA as substrate in presence of [gamma-33P]ATP relative to control; type: tissue-based
[7] = biological target: Dual specificity tyrosine-phosphorylation-regulated kinase 1A (Rattus norvegicus) (UniProt Q63470); assay: Inhibition of rat DYRK1A kinase domain (1 to 499 residues) expressed in bacteria assessed as residual activity at 1 uM using KKISGRLSPIMTEQ as substrate in presence of [gamma-33P]ATP relative to control; in short: as §1
[8] = biological target: T2, Glycogen synthase kinase-3 (Sus scrofa) (UniProt B2LUN4+I6LNT8); assay: Inhibition of porcine brain GSK-3alpha/beta assessed as residual activity at 1 uM using YRRAAVPPSPSLSRHSSPHQSpEDEEE as substrate in presence of [gamma-33P]ATP relative to control; type: tissue-based; settings: Sus scrofa domesticus
In short: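 Affinity-purified porcine brain GSK-3α/β with 0.01 µg/µl GS-1 peptide (phosphoserine-primed) as substrate and 15 µM [γ-33P]ATP. Buffer was 25 mM Tris-HCl pH 7.5, 10 mM MgCl2, 1 mM EGTA, 1 mM DTT, 50 µg/ml heparin and 0.15 mg/ml BSA. Radioactive incorporation was compared with DMSO-dilution controls, in triplicate.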

[9] = biological target: T2, Glycogen synthase kinase-3 (Sus scrofa); assay: Inhibition of porcine brain GSK-3alpha/beta assessed as residual activity at 10 uM using YRRAAVPPSPSLSRHSSPHQSpEDEEE as substrate in presence of [gamma-33P]ATP relative to control; type: tissue-based; settings: Sus scrofa domesticus
[10] = biological target: T1, Cyclin-dependent kinase 5/CDK5 activator 1 (Homo sapiens); assay: Inhibition of recombinant human CDK5/p25 expressed in bacteria assessed as residual activity at 10 uM using histone H1 as substrate in presence of [gamma-33P]ATP relative to control; in short: as §2
[11] = biological target: Dual specificity protein kinase CLK1 (Mus musculus, UniProt P22518); assay: Inhibition of recombinant mouse CLK1 expressed in bacteria using GRSRSRSRSRSR as substrate in presence of [gamma-33P]ATP
Dual specificity protein kinase CLK1, sequence (P22518 whole entry): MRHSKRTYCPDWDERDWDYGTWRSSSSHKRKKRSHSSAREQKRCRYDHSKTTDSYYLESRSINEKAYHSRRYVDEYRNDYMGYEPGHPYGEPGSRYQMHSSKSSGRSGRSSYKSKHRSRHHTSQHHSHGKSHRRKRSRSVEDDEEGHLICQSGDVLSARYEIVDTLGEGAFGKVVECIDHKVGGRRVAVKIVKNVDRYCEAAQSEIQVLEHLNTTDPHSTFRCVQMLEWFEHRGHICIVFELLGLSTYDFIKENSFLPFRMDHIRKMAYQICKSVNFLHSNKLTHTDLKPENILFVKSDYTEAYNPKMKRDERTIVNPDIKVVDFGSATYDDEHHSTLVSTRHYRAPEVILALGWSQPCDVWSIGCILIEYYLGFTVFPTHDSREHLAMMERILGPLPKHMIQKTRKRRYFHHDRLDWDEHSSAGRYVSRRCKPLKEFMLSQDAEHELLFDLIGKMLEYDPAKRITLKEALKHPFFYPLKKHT

U2OS = assay: Antiproliferative activity against human U2OS cells assessed as cell viability at 2 uM after 48 hrs by CellTiter96 AQueous assay relative to control; type: functional; settings: read-out: Activity
In short: (§3)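 Cells grown in McCoy's 5a (HCT116), DMEM (SH-SY5Y, MDA-MB231, U-2 OS) or DMEM:F12 (hTERT-RPE1), each with 10% fetal calf serum, 2 mM L-glutamine, penicillin/streptomycin. Exposed to compound at 2 μM for 48 h; viability read by CellTiter96 AQueous per manufacturer, as % of DMSO-treated cells. Triplicate, mean ± SD; staurosporine as positive control.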

[12] = Antiproliferative activity against hTERT-RPE1 cells assessed as cell viability at 2 uM after 48 hrs by CellTiter96 AQueous assay relative to control; type: cell-based, TERT-RPE1; settings: human, read-out: Activity; in short: as §3
MDA-MB-231 = assay: Antiproliferative activity against human MDA-MB-231 cells assessed as cell viability at 2 uM after 48 hrs by CellTiter96 AQueous assay relative to control; type: functional; settings: read-out: Activity; in short: as §3
HCT-116 = assay: Antiproliferative activity against human HCT116 cells assessed as cell viability at 2 uM after 48 hrs by CellTiter96 AQueous assay relative to control; type: functional; settings: read-out: Activity; in short: as §3
SH-SY5Y = assay: Antiproliferative activity against human SH-SY5Y cells assessed as cell viability at 2 uM after 48 hrs by CellTiter96 AQueous assay relative to control; type: functional; settings: read-out: Activity; in short: as §3

Dual specificity protein kinase CLK1 (Mus musculus), sequence (P22518 whole entry, looked up, the tested form may be a part): as the sequence (P22518 whole entry) above

Compound	Activity [1]	Activity [2]	Activity [3]	Activity [4]	Activity (Sus scrofa domesticus [5])	Activity (Sus scrofa domesticus [6])	Activity [7]	Activity [8]	Activity [9]	Activity [10]	IC50 [11]	viability at 2 µM (U2OS)	viability at 48 h, 2 µM [12]	viability at 2 µM (MDA-MB-231)	viability at 2 µM (HCT-116)	viability at 2 µM (SH-SY5Y)
CCN(CC)CCNc1ncc2cc3cnccc3c([N+](=O)[O-])c2n1	8%	47%	100%	46%	78%	91%	88%	74%	26%	79%						
O=[N+]([O-])c1c2ccncc2cc2cnc(NCCN3CCCCC3)nc12	1%	26%	96%	42%	37%	81%	52%	39%	1%	85%						
CN1CCN(CCCNc2ncc3cc4cnccc4c([N+](=O)[O-])c3n2)CC1	8%	3%	100%	22%	32%	92%	54%	59%	2%	48%	133 nM	2.5%	25.8%	11.7%	9.7%	36%
CN(C)CCCNc1ncc2cc3cnccc3c([N+](=O)[O-])c2n1	3%	31%	100%	27%	59%	86%	84%	80%	24%	64%						
CCN(CC)CCNc1ncc2cc3cnccc3c(N)c2n1	3%	6%	97%	31%	60%	91%	49%	73%	34%	40%						
O=[N+]([O-])c1c2ccncc2cc2cnc(NCCN3CCCC3)nc12	7%	29%	100%	27%	73%	92%	83%	81%	33%	83%						
CN1CCN(CCNc2ncc3cc4cnccc4c([N+](=O)[O-])c3n2)CC1	0%	6%	84%	32%	38%	63%	32%	69%	22%	77%						
Nc1c2ccncc2cc2cnc(NCCN3CCCCC3)nc12	11%	16%	95%	44%	52%	74%	37%	43%	24%	76%						
CCN(CC)CCCNc1ncc2cc3cnccc3c([N+](=O)[O-])c2n1	4%	23%	100%	31%	59%	87%	72%	92%	24%	50%						
O=[N+]([O-])c1c2ccncc2cc2cnc(NCCCN3CCOCC3)nc12	3%	10%	100%	14%	38%	100%	68%	76%	15%	60%	120 nM	27%	31%	39%	16.8%	54%
Nc1c2ccncc2cc2cnc(NCCCN3CCCCC3)nc12	4%	4%	100%	30%	48%	76%	26%	51%	30%	62%						
CNc1ncc2cc3cnccc3c([N+](=O)[O-])c2n1	2%	13%	73%	5%	45%	98%	39%	70%	51%	38%	18 nM	19.5%	36%	41%	22%	52%
CN(C)CCNc1ncc2cc3cnccc3c(N)c2n1	21%	32%	96%	51%	82%	78%	60%	58%	48%	86%						
O=[N+]([O-])c1c2ccncc2cc2cnc(NCCCN3CCCC3)nc12	5%	6%	100%	37%	37%	100%	87%	78%	24%	50%						
O=[N+]([O-])c1c2ccncc2cc2cnc(-c3ccccc3)nc12	17%	38%	100%	71%	57%	100%	100%	100%	100%	62%						
Nc1c2ccncc2cc2cnc(NCCN3CCCC3)nc12	4%	7%	100%	33%	61%	90%	54%	62%	29%	51%						
CN[C@@H]1C[C@H]2O[C@@](C)([C@@H]1OC)n1c3ccccc3c3c4c(c5c6ccccc6n2c5c31)C(=O)NC4 [STAUROSPORINE]												0.4%	9.1%	3.9%	27%	9.4%
Nc1c2ccncc2cc2cnc(-c3ccccc3)nc12	32%	41%	92%	68%	51%	62%	80%	85%	40%	65%						
O=[N+]([O-])c1c2ccncc2cc2cnc(NCCCN3CCCCC3)nc12	7%	6%	100%	16%	34%	100%	56%	76%	24%	53%	125 nM					
O=[N+]([O-])c1c2ccncc2cc2cnc(NCCN3CCOCC3)nc12	5%	20%	100%	36%	75%	93%	73%	88%	43%	69%						
Nc1ncc2cc3cnccc3c(N)c2n1												0.4%	0.2%	43.4%	1.3%	0.9%

— ChEMBL document CHEMBL4665625, “New pyrido[3,4-g]quinazoline derivatives as CLK1 and DYRK1A inhibitors: synthesis, biological evaluation and binding mode analysis” (Eur J Med Chem, 2019)
